Assay outcomes as filed in PubChem.
PLK1 PBD inh: blocks phosphopeptide binding to human Plk1 polo box domain; Plk1 PBD phosphopeptide binding, fluorescence polarization; inhibition, %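 (tested at about 20 µM)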; 97,000 compounds, 0.13% hits; in the data active = inhibition above about 34%, passing the limit was not always enough
DAT uptake mod: changed human dopamine transporter uptake under cocaine IC80; AID 449768; LLC-PK1 hDAT cells, [14C]-dopamine uptake with cocaine IC80; actives deviate in either direction; 110,000 compounds, 1.3% hits; B-score at 10 µM;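 active = Z score or B-score, a plate-position-corrected score, falls beyond the plate's 99.7% confidence bounds, in either direction; inactive = both scores lie inside the 99.7% bounds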
LYP act: LYP (human) phosphatase activation; Q9Y2R2; recombinant LYP, DiFMUP fluorescence; 0 = plate median, 100 = signal doubled; activation, % at 2 µM; 96,000 compounds, 0.11% hits;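 active = activation at 2 µM above a set limit, the mean plus 5 SD, cut at about 37% in these data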
Target sequence (Q9Y2R2 whole entry, looked up): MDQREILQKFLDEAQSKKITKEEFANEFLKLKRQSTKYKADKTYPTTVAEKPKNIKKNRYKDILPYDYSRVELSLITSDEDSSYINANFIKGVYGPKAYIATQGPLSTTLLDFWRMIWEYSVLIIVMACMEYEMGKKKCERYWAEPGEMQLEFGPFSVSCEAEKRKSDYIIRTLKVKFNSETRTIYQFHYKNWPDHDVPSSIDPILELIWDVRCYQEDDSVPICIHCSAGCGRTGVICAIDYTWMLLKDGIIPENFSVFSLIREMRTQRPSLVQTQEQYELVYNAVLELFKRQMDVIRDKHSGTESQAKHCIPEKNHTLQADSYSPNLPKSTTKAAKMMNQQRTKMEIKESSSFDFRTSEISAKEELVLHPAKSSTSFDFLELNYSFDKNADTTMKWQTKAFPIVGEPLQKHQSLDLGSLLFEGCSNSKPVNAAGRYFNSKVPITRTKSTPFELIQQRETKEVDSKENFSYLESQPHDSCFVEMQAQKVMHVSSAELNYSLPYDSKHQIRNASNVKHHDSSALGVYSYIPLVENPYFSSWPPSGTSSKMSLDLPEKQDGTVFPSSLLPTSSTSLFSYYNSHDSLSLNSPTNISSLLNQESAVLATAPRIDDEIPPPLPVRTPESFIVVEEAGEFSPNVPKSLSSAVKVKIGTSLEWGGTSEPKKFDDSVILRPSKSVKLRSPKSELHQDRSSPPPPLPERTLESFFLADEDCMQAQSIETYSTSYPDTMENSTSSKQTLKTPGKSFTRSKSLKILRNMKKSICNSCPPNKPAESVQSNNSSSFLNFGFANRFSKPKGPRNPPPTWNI
PLK1 kinase inh: blocks human PLK1 kinase activity; P53350; recombinant PLK1 kinase, TR-FRET peptide phosphorylation; inhibition, % at 10 µM; 97,000 compounds, 0.53% hits;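 active = inhibition of 50% or more in the single-concentration screen; inactive = inhibition below 50%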
PTPN22 inh 2: LYP (human) phosphatase inhibition; inhibition, % at 2 µM; Q9Y2R2; recombinant LYP catalytic domain, DiFMUP fluorescence; AID 640; 96,000 compounds, 0.21% hits;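 active = inhibition at 2 µM at or above a set limit, the screen mean plus 3 SD, cut at about 24% in these data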
Rev-RRE block: HIV Rev-RRE protein-RNA interaction inhibition; 97,000 compounds, 0.79% hits; inhibition, % at 8 µM; Rev peptide-RRE RNA binding, FRET;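 active = inhibition above the screen-wide mean plus 3 SD, cut at about 35% in these data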
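Test system – labelled RRE RNA duplex and labelled Rev peptide · Reagent – labelled Rev peptide · Doses – one concentration, 8 µM nominal · Incubation – 5 + 15 min at 25 °C · Signal – FRET fluorescence readout · Read-out basis – % inhibition of FRET ratio versus controls · Control set – DMSO wells as 0% and neomycin B wells as 100% inhibition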
Large screens that a line does not name were inactive; ! = a repeat was not active; [ ] = another dose, or the depositor's remark. Most compounds without a hit are left out; they make up all but 2.7% or so of the library.

c1ccc(-c2ncnc3cc4n(c23)CCC4)cc1	none
Cc1cc2nc(C)n(CCCNC(=O)Nc3ccc(F)cc3)c2cc1C	none
O=C1c2ccccc2-c2onc3ccc(Oc4ccccc4)c1c23	Rev-RRE block 64.3
CCCc1[nH]nc2c1C(c1ccc(OC)c(Cn3nnc4ccccc43)c1)C(C#N)=C(N)O2 (stereo not given)	DAT uptake mod 3.6
C=C1CSc2nc3ccccc3c(=O)n21	none
CCCCCCCCC/C(=N\O)c1ccccn1	PTPN22 inh 2 28
COC(=O)C1=C(C(=O)OC)[C@@H]2N(C)c3ccc(OC)cc3[C@@]23C[C@@H](C(=O)OC)N=C3N1	none (no result: PLK1 PBD inh, LYP act, PLK1 kinase inh, PTPN22 inh 2, Rev-RRE block)
Cc1cccc(C(C)Nc2ccc([N+](=O)[O-])cn2)c1 (stereo not given)	none
COc1ccc(C/C(=N\O)c2ccc(OC)cc2)cc1	none
O=C1C2C3C=CC(C4CC34)C2C(=O)N1/N=C/c1ccc(-c2ccc(F)cc2[N+](=O)[O-])o1 (stereo not given)	Rev-RRE block 42
FC(F)(F)c1cc(C(F)(F)F)c2ccc(N3CCN(c4ccc(Cl)cc4)CC3)nc2n1	none
Cc1cc(OC(=O)c2c(C)cc(OC(=O)c3c(C)cc(O)cc3O)cc2O)cc(O)c1C(=O)O	none (no result: PLK1 PBD inh, LYP act, PLK1 kinase inh, PTPN22 inh 2, Rev-RRE block)
CCOC(=O)CCc1c(C)c2ccc(OCC(=O)N(CC)CC)c(C)c2oc1=O	DAT uptake mod 2.69
COc1ccc(-c2nc(Cn3c(SCc4ccc(F)cc4)nc4ccncc43)c(C)o2)cc1OC	DAT uptake mod 3.09
Cc1cccn2c(=O)c(C=Nc3ccccc3)c(NCc3ccco3)nc12	none
COCCn1c(N)c(NCc2ccccc2)c(=O)n(CC(=O)Nc2cc(C)ccc2C)c1=O	DAT uptake mod 2
O=C(c1ccco1)[C@@H]1[C@@H]2C(=O)N(c3ccc(F)cc3)C(=O)[C@@H]2C2c3ccccc3C=CN21 (stereo not given in full)	Rev-RRE block 42
COc1cccc(N=Cc2c[nH][nH]c2=O)c1	DAT uptake mod -7.7
CCOC(=O)CSc1nc2sc(C)c(C)c2c(=O)[nH]1	none
CC1CC(NC(=O)c2cnc3n(c2=O)CCS3)CC(C)(C)C1 (stereo not given)	DAT uptake mod -2.57 (no result: PLK1 PBD inh, LYP act, PLK1 kinase inh, PTPN22 inh 2, Rev-RRE block)
COc1ccc(CCN2C(=O)C(O)=C(C(=O)c3ccco3)C2c2cccs2)cc1OC (stereo not given)	DAT uptake mod -3.3
CC(=Nc1ccc(O)cc1)c1sc2ccccc2c1O	Rev-RRE block 42
Cc1ccc(C2NC(=O)c3c(sc4c3CCN(C)C4)N2)s1 (stereo not given)	Rev-RRE block 75
O=C(CSc1ncn(-c2ccccc2)n1)Nc1nccs1	none
CCCc1nc2ccccc2c(=O)n1/N=C/c1ccc(O)cc1	none
COc1ccc(CNC(=O)C2(CC3CC(c4ccccc4)=NO3)CCNCC2)cc1 (stereo not given)	none (no result: PLK1 PBD inh, LYP act, PLK1 kinase inh, PTPN22 inh 2, Rev-RRE block)
CC(C)Nc1ncnc2c1cnn2-c1ccccc1	none
O=C(NCc1nc2ccccc2[nH]1)C1=C[C@H](C2CC2)C[C@H](OCc2ccc(CO)cc2)O1	none (no result: PLK1 PBD inh, LYP act, PLK1 kinase inh, PTPN22 inh 2, Rev-RRE block)
COCCCn1c(SCC(=O)N2CC(=O)Nc3ccccc32)nnc1-c1ccoc1C	DAT uptake mod -2.42
COc1ccccc1/C=C\C=N\n1c(C2CCCCC2)n[nH]c1=S	PTPN22 inh 2 25
O=C(C1=C(O)C(=O)N(c2ncccn2)C1c1cccc(Cl)c1)c1ccco1 (stereo not given)	Rev-RRE block 36.2
C=CCc1cccc(CNc2c(C)n(C)n(-c3ccccc3)c2=O)c1O	none
CCCn1c(SCC(=O)NCCc2ccccc2)nnc1-c1ccco1	none
Cc1c(CCOC(=O)C2C3CC4CC(C3)CC2C4)sc[n+]1CC(=O)c1ccc(Br)cc1 (stereo not given)	PTPN22 inh 2 33.4
Clc1cc(Cl)cc(Nc2ncn[nH]2)c1	none
Cc1cc(NC(=O)CSc2nnc(-c3ccoc3C)o2)no1	DAT uptake mod 2.58
O=C(Nc1nc(=S)ss1)c1c(F)cccc1F	none
CC1=Nn2c(nnc2-c2cccs2)SC1	DAT uptake mod -3.4
N#CC1=C(N)SC(N)=C(C#N)C1c1cccc(O)c1	Rev-RRE block 74
C=CCN1C(c2ccc(OCC)cc2)=CS/C1=C(\C#N)c1nnc2n1CCCCC2	DAT uptake mod 3.79! (no result: PLK1 PBD inh, LYP act, PLK1 kinase inh, PTPN22 inh 2, Rev-RRE block)
O=C(C1=C(O)C(=O)N(c2ncccn2)C1c1ccc(Cl)c(Cl)c1)c1ccco1 (stereo not given)	Rev-RRE block 51.3
CCOc1cc(/C=C(/C#N)C(=O)Nc2ccc(O)cc2)cc(Br)c1O	DAT uptake mod -3.4, Rev-RRE block 117[fluorescence artefact?]
COC(C/C=C\C(=O)[C@@H](C)OCc1ccccc1)OC	none (no result: PLK1 PBD inh, LYP act, PLK1 kinase inh, PTPN22 inh 2, Rev-RRE block)
Cc1c(CCOC(=O)CC23CC4CC(CC(C4)C2)C3)sc[n+]1Cc1ccccc1	none (no result: DAT uptake mod)
O=S(=O)(Cc1ccccc1)N1CCN(C/C=C/c2ccccc2)CC1	none
CN1CCN(c2ccccc2NC(=O)c2ccc(-c3ccccc3)cc2)CC1	DAT uptake mod 4.9
Cc1oc(-c2ccc(Cl)cc2)nc1CN1CCCC(C(=O)N2CCN(C(=O)c3ccco3)CC2)C1 (stereo not given)	PLK1 kinase inh 62 (no result: LYP act, PTPN22 inh 2)
CCCCCCN1C=CC(=C/C=C(\C#N)C(=O)OCC)C=C1	Rev-RRE block 138.8[fluorescence artefact?]
CCCN1C(=O)/C(=C/c2c(NCCCOCC)nc3c(C)cccn3c2=O)SC1=S	Rev-RRE block 76.0
Cc1ccccc1CN1CCN(CC(=O)NCc2ccc3c(c2)OCO3)C1=O	none
COc1c(Cl)cc(Cl)cc1C(=O)Nc1ccccc1N1CCN(C(C)=O)CC1	none (no result: DAT uptake mod)
CCCc1cc(=O)n2[nH]c(CCc3ccccc3)nc2n1	none
COCCn1c(SCC(=O)N2CC(=O)Nc3ccccc32)nnc1-c1ccoc1C	none
COc1ccc(N2C(=O)CSC2c2ccc3c(c2)OCO3)cc1 (stereo not given)	none
COc1cccc(N2[C@@H](CC(C)=O)c3ccc(/C=C/C(C)=O)cc3S2(=O)=O)c1	none (no result: PLK1 PBD inh, LYP act, PLK1 kinase inh, PTPN22 inh 2, Rev-RRE block)
CC(=O)NC(CC(=O)Nc1cccc(S(=O)(=O)N2CCCCC2)c1)c1ccccc1 (stereo not given)	none
COc1cc(OC)cc(-c2nnc(SCC(=O)Nc3cc(C)on3)o2)c1	none (no result: DAT uptake mod)
CCOCCCNc1nc2c(C)cccn2c(=O)c1/C=C1\SC(=S)N(CC(C)C)C1=O	Rev-RRE block 43.6 (no result: DAT uptake mod)
Cc1ccc(N2CCN(C(=O)c3ccccc3NC(=O)C3CC=CCC3C(=O)O)CC2)cc1 (stereo not given)	none
O=C1C(NS(=O)(=O)c2cccs2)=C(N2CCN(c3cccc(C(F)(F)F)c3)CC2)C(=O)c2ccccc21	none
Cc1ccccc1NC(=S)NC(NC(=O)COc1ccccc1)C(Cl)(Cl)Cl (stereo not given)	none
Cc1cc(C(=O)N2CCC(C(F)(F)F)n3nccc32)on1 (stereo not given)	DAT uptake mod -2.9
O=C(C1=C[C@H](c2ccccc2)C[C@H](OCc2ccc(CO)cc2)O1)N1CCN(Cc2ccccc2)CC1	DAT uptake mod 2.8 (no result: PLK1 PBD inh, LYP act, PLK1 kinase inh, PTPN22 inh 2, Rev-RRE block)
